Legend:
HL-60 = assay: Cytotoxicity against human HL-60 cells after 72 hrs by MTT assay; assay type: functional, cell-based; details: HL-60, 72 h
In short: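 HL-60 human leukemia cells exposed to glycosides for 72 h; viability read by MTT colorimetric assay in 96-well microplates. Dose–response curves plotted; IC50 = concentration giving 50% reduction of absorption versus control cells. Three independent experiments, each concentration in triplicate wells; mean ± SD. 10-Hydroxycamptothecine as positive control.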

Bel-7402 = assay: Cytotoxicity against human Bel-7402 cells after 72 hrs by sulforhodamine B assay; assay type: functional, cell-based; details: Bel-7402, 72 h
In short: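 BEL-7402 human hepatoma cells treated 72 h; cell protein measured by sulforhodamine B assay. IC50 taken from dose–response curves as concentration causing 50% drop in absorption relative to control cells. Means ± SD of three independent experiments, triplicate wells per concentration. 10-Hydroxycamptothecine served as positive control.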

| SMILES | IC50 (HL-60) | IC50 (Bel-7402) |
| --- | --- | --- |
| CO[C@@H]1[C@@H](O)[C@H](O[C@@H]2[C@@H](O)[C@H](O[C@H]3[C@H](O)[C@@H](O)[C@H](O[C@H]4[C@H](O[C@H]5CC[C@]6(C)C7=C[C@H](O)[C@@]89C(=O)O[C@@](C)(C%10CCC(C)(C)O%10)[C@@]8(O)CC[C@@]9(C)[C@@H]7CC[C@H]6C5(C)C)OC[C@@H](OS(=O)(=O)O)[C@@H]4O)O[C@@H]3C)O[C@H](CO)[C@H]2O)O[C@H](CO)[C@H]1O (some centres not stated) [HOLOTHURIN A] | 4.42 µM | 0.76 µM |
| CC[C@@]1(O)C(=O)OCc2c1cc1n(c2=O)Cc2cc3cc(O)ccc3nc2-1 [HYDROXYCAMPTOTHECIN] | 0.41 µM | 0.28 µM |
| CO[C@@H]1[C@@H](O)[C@H](O[C@@H]2[C@@H](O)[C@H](O[C@H]3[C@H](O)[C@@H](O)[C@H](O[C@H]4[C@H](O[C@H]5CC[C@]6(C)C7=C[C@H](O)[C@@]89C(=O)O[C@@](C)(CCCC(C)C)[C@H]8CC[C@@]9(C)[C@@H]7CC[C@H]6C5(C)C)OC[C@@H](OS(=O)(=O)O)[C@@H]4O)O[C@@H]3C)O[C@H](CO)[C@H]2O)O[C@H](CO)[C@H]1O [PERVICOSIDE C] | 4.48 µM | 0.66 µM |
| CO[C@@H]1[C@@H](O)[C@H](O[C@@H]2[C@@H](O)[C@H](O[C@H]3[C@H](O)[C@@H](O)[C@H](O[C@H]4[C@H](O[C@H]5CC[C@]6(C)C7=C[C@H](O)[C@@]89C(=O)O[C@@](C)(C%10CCC(C)(C)O%10)[C@H]8CC[C@@]9(C)[C@@H]7CC[C@H]6C5(C)C)OC[C@@H](OS(=O)(=O)O)[C@@H]4O)O[C@@H]3C)O[C@H](CO)[C@H]2O)O[C@H](CO)[C@H]1O (some centres not stated) [FUSCOCINEROSIDE C] | 0.88 µM | 0.58 µM |
| CO[C@@H]1[C@@H](O)[C@H](O[C@@H]2[C@@H](O)[C@H](O[C@H]3[C@H](O)[C@@H](O)[C@H](O[C@H]4[C@H](O[C@H]5CC[C@]6(C)C7=C[C@H](O)[C@@]89C(=O)O[C@@](C)(C(=O)CCC(C)C)[C@H]8CC[C@@]9(C)[C@@H]7CC[C@H]6C5(C)C)OC[C@@H](OS(=O)(=O)O)[C@@H]4O)O[C@@H]3C)O[C@H](CO)[C@H]2O)O[C@H](CO)[C@H]1O [FUSCOCINEROSIDE B] | 3.75 µM | 2.64 µM |
| CO[C@@H]1[C@@H](O)[C@H](O[C@@H]2[C@@H](O)[C@H](O[C@H]3[C@H](O)[C@@H](O)[C@H](O[C@H]4[C@H](O[C@H]5CC[C@]6(C)C7=C[C@H](O)[C@@]89C(=O)O[C@@](C)(C(=O)CCC(C)(C)OC(C)=O)[C@H]8CC[C@@]9(C)[C@@H]7CC[C@H]6C5(C)C)OC[C@@H](OS(=O)(=O)O)[C@@H]4O)O[C@@H]3C)O[C@H](CO)[C@H]2O)O[C@H](CO)[C@H]1O [FUSCOCINEROSIDE A] | 6.21 µM | 5.58 µM |

From ChEMBL document CHEMBL1158088, “Bioactive triterpene glycosides from the sea cucumber Holothuria fuscocinerea” (J Nat Prod, 2006)
